Data: ChEMBL document CHEMBL1156191, “Characterization of the pharmacophore properties of novel selective estrogen receptor downregulators (SERDs)” (J Med Chem, 2010)
The source made the active and inactive calls. The calls are words filed in the database; no cut-off is given here.

Legend:
MCF7 [1] = assay: Down regulation of ERalpha expression in human MCF7 cell cytoplasmic fraction at 1 uM after 16 hrs by Western blotting; format: functional, cell-based
In short: (§1)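 MCF-7 cells steroid-depleted five days in phenol red-free medium with 5% charcoal-dextran-treated calf serum, grown to ~80% confluency, then given 1 μM compound or 0.1% EtOH vehicle for 16 h. Cytoplasmic, nuclear, matrix and insoluble fractions or whole-cell lysate prepared. Western blot with anti-ERα (F10) and infrared detection; Sp1 serves as loading reference.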

MCF7 [2] = assay: Down regulation of ERalpha expression in human MCF7 cell nuclear fraction at 1 uM after 16 hrs by Western blotting; format: functional, cell-based; in short: as §1
MCF7 [3] = assay: Down regulation of ERalpha expression in human MCF7 cell matrix fraction at 1 uM after 16 hrs by Western blotting; format: functional, cell-based; in short: as §1
MCF7 [4] = assay: Down regulation of ERalpha expression in human MCF7 cell insoluble fraction at 1 uM after 16 hrs by Western blotting; format: functional, cell-based; in short: as §1
MCF7 [5] = assay: Down regulation of ERalpha expression in human MCF7 cell whole cell extract at 1 uM after 16 hrs by Western blotting; format: functional, cell-based; in short: as §1
MCF7 [6] = assay: Down regulation of ERalpha expression in human MCF7 cell cytoplasmic fraction at 1 uM treated 16 hrs before estradiol challenge measured after 4 hrs by Western blotting in presence of 1 nM estradiol; format: functional, cell-based
In short: (§2)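 Steroid-depleted MCF-7 cells (5 d, 5% charcoal-dextran calf serum, phenol red-free medium) exposed 16 h to 1 μM compound, then 1 nM estradiol added for 4 h before fractionation into cytoplasmic, nuclear, matrix, insoluble or whole-cell extracts. ERα detected by Western blot with F10 antibody; Sp1 used as loading reference.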

MCF7 [7] = assay: Down regulation of ERalpha expression in human MCF7 cell nuclear fraction at 1 uM treated 16 hrs before estradiol challenge measured after 4 hrs by Western blotting in presence of 1 nM estradiol; format: functional, cell-based; in short: as §2
MCF7 [8] = assay: Down regulation of ERalpha expression in human MCF7 cell matrix fraction at 1 uM treated 16 hrs before estradiol challenge measured after 4 hrs by Western blotting in presence of 1 nM estradiol; format: functional, cell-based; in short: as §2
MCF7 [9] = assay: Down regulation of ERalpha expression in human MCF7 cell insoluble fraction at 1 uM treated 16 hrs before estradiol challenge measured after 4 hrs by Western blotting in presence of 1 nM estradiol; format: functional, cell-based; in short: as §2
MCF7 [10] = assay: Down regulation of ERalpha expression in human MCF7 cell whole cell extract at 1 uM treated 16 hrs before estradiol challenge measured after 4 hrs by Western blotting in presence of 1 nM estradiol; format: functional, cell-based; in short: as §2
[11] = biological target: T1, Estrogen receptor (Homo sapiens) (UniProt P03372); assay: Displacement of [3H]estradiol from full-length human estrogen receptor alpha assessed as relative binding affinity by radiometric assay relative to estradiol
T1 sequence (whole entry): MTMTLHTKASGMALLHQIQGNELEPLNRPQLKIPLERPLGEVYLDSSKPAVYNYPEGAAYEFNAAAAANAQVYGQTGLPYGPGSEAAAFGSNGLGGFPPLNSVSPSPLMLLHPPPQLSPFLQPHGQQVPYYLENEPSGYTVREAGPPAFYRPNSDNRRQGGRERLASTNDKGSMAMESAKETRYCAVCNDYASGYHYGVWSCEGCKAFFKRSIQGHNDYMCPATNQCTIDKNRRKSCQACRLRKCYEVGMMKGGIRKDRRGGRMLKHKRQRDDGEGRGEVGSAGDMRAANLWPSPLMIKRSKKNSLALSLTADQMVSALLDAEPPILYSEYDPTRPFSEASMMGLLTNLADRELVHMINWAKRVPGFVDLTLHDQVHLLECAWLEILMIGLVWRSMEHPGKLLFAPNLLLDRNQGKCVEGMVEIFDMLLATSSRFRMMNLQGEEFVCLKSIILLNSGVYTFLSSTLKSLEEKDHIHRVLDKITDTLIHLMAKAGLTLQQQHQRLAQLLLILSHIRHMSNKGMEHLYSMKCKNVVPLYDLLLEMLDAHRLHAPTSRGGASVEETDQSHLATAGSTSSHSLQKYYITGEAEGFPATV

[12] = biological target: Estrogen receptor beta (Homo sapiens) (UniProt Q92731); assay: Displacement of [3H]estradiol from full-length human estrogen receptor beta assessed as relative binding affinity by radiometric assay relative to estradiol
Estrogen receptor beta (Homo sapiens), sequence (Q92731 whole entry): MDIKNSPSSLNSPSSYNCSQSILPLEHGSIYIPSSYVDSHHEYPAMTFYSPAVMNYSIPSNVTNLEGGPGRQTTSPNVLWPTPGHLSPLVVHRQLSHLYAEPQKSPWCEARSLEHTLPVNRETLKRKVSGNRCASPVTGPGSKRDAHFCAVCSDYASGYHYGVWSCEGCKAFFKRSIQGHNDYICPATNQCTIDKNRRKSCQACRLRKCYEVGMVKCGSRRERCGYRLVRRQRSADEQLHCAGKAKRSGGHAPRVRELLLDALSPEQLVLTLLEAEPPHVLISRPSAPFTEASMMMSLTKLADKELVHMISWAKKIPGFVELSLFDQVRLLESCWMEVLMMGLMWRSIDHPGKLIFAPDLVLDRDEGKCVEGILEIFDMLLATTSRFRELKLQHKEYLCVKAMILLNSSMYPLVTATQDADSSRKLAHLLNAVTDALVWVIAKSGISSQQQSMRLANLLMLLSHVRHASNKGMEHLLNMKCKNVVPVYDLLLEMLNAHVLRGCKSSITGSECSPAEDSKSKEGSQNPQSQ

Homo sapiens = species: Homo sapiens; assay: Ratio of relative binding affinity for human ERbeta to relative binding affinity for human ERalpha
[13] = biological target: T1, Estrogen receptor (Homo sapiens); assay: Effect on ERalpha-mediated transcriptional activity in human MCF7 cells assessed as reduction of estradiol-induced activation of pS2 mRNA expression at 1 uM treated 16 hrs before estradiol challenge measured after 4 hrs by RT-PCR analysis; format: cell-based
In short: (§3)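 MCF-7 cells steroid-depleted seven days in phenol red-free medium with 5% charcoal-dextran calf serum, grown to ~80% confluency, then given 1 μM compound 16 h followed by 0.1% ethanol vehicle or 1 nM estradiol for 4 h. Total RNA reverse transcribed and target mRNA quantified by real-time PCR. Repeated-measures one-way ANOVA with Tukey test.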

[14] = biological target: T1, Estrogen receptor (Homo sapiens); assay: Effect on ERalpha-mediated transcriptional activity in human MCF7 cells assessed as reduction of estradiol-induced activation of progesterone receptor mRNA expression at 1 uM treated 16 hrs before estradiol challenge measured after 4 hrs by RT-PCR analysis; format: cell-based; in short: as §3
[15] = biological target: T1, Estrogen receptor (Homo sapiens); assay: Effect on ERalpha-mediated transcriptional activity in human MCF7 cells assessed as reduction of estradiol-induced activation of carbonic anhydrase 12 mRNA expression at 1 uM treated 16 hrs before estradiol challenge measured after 4 hrs by RT-PCR analysis; format: cell-based; in short: as §3

Compound	Activity (MCF7 [1])	Activity (MCF7 [2])	Activity (MCF7 [3])	Activity (MCF7 [4])	Activity (MCF7 [5])	Activity (MCF7 [6])	Activity (MCF7 [7])	Activity (MCF7 [8])	Activity (MCF7 [9])	Activity (MCF7 [10])	relative binding affinity (RBA) [11]	relative binding affinity (RBA) [12]	Ratio (Homo sapiens)	Activity [13]	Activity [14]	Activity [15]
O=C(O)/C=C/c1ccc(C(=C2CCCCC2)c2ccc(O)cc2)cc1	inactive	inactive	inactive	inactive	inactive	Active	Active	Active	Active	Active						
C[C@]12CC[C@@H]3c4ccc(O)cc4C[C@@H](CCCCCCCCC[S+]([O-])CCCC(F)(F)C(F)(F)F)[C@H]3[C@@H]1CC[C@@H]2O (stereo partly drawn)	Active	Active	Active	Active	Active											
O=C(O)C/C=C/c1ccc(C(=C2C3CCCC2CCC3)c2ccc(O)cc2)cc1											9	23.1	2.6			
O=C(O)/C=C/c1ccc(C(=C2C3CCCC2CCC3)c2ccc(O)cc2)cc1	Active	inactive	inactive	inactive	inactive	Active	Active	Active	Active	Active				Active	Active	Active
O=C(O)CCCC/C=C/c1ccc(C(=C2C3CCCC2CCC3)c2ccc(O)cc2)cc1	inactive	inactive	inactive	inactive	inactive						87.4	81.1	0.93			
CCC(=C(c1ccc(O)cc1)c1ccc(/C=C/C(=O)O)cc1)c1ccccc1	Active	inactive	inactive	inactive	inactive	Active	Active	Active	Active	Active				Active	Active	Active
O=C(O)CCCCCCCCCCOc1ccc(C(=C2C3CCCC2CCC3)c2ccc(O)cc2)cc1	inactive	inactive	inactive	inactive	inactive											
Oc1ccc(C(=C2CCCCC2)c2ccc(O)cc2)cc1											68	334				
O=C(O)CCC/C=C/c1ccc(C(=C2C3CCCC2CCC3)c2ccc(O)cc2)cc1											38.5	62.8	1.6			
O=C(O)CC/C=C/c1ccc(C(=C2C3CCCC2CCC3)c2ccc(O)cc2)cc1											13.1	24.6	1.9			
COP(=O)(O)/C=C/c1ccc(C(=C2C3CCCC2CCC3)c2ccc(O)cc2)cc1											7.5	7.7	1			
